pIC50: −log10 of the molar value.
Key:
Cannabinoid receptor 2 [1] = target: T1, Cannabinoid receptor 2 (Homo sapiens, UniProt P34972); experiment: Agonist activity at human CB2 receptor expressed in CHOK1 cells assessed as inhibition of forskolin-induced cAMP production treated 15 mins before forskolin challenge measured after 1 hr by HTRF assay relative to control; assay type: functional, cell-based; conditions: CHO-K1
Summary of the method: (§1)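 CHO-K1 cells (1000 per well) expressing human or rat CB1 or CB2 were preincubated with compound at room temperature for 15 min. Forskolin at EC70 was then added for a further 30 min at room temperature. cAMP was read by HTRF (d2-cAMP plus anti-cAMP-cryptate, final 1 h at room temperature). IC50 and % Emax were reported.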

Cannabinoid receptor 1 [2] = target: T2, Cannabinoid receptor 1 (Homo sapiens, UniProt P21554); experiment: Agonist activity at human CB1 receptor expressed in CHOK1 cells assessed as inhibition of forskolin-induced cAMP production treated 15 mins before forskolin challenge measured after 1 hr by HTRF assay relative to control; assay type: functional, cell-based; conditions: CHO-K1; summary of the method: as §1
T2 sequence (P21554 whole entry): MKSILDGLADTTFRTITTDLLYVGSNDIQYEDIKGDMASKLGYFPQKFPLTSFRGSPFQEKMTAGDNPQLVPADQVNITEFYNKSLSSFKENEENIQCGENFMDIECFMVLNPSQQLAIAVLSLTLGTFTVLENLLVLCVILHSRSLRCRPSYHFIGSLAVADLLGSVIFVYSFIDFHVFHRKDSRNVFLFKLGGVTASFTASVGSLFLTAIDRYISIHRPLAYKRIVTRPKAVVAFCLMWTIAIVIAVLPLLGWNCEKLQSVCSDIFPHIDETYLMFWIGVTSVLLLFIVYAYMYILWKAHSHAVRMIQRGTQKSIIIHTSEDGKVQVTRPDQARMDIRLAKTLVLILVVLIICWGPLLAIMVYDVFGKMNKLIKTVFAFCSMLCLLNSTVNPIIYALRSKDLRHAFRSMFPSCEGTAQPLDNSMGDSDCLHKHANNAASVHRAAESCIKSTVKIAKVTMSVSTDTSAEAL

Cannabinoid receptor 2 [3] = target: T1, Cannabinoid receptor 2; experiment: Agonist activity at human CB2 receptor expressed in CHOK1 cells assessed as inhibition of forskolin-induced cAMP production treated 15 mins before forskolin challenge measured after 1 hr by HTRF assay; assay type: functional, cell-based, CHO-K1
Summary of the method: (§2)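 CHO-K1 cells (1000 per well) expressing human or rat CB1 or CB2 were preincubated with compound for 15 min at room temperature. Forskolin was then added at its EC70 for 30 min at room temperature. cAMP was detected by HTRF (d2-cAMP plus anti-cAMP cryptate) after a final 1 h incubation at room temperature. Values are reported as IC50 with % Emax.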

Cannabinoid receptor 1 [4] = target: T2, Cannabinoid receptor 1; experiment: Agonist activity at human CB1 receptor expressed in CHOK1 cells assessed as inhibition of forskolin-induced cAMP production treated 15 mins before forskolin challenge measured after 1 hr by HTRF assay; assay type: functional, cell-based, CHO-K1; summary of the method: as §2
Homo sapiens = species on record: Homo sapiens; experiment: Selectivity ratio of IC50 for human CB1 receptor to IC50 for human CB2 receptor
[5] = Fraction unbound in rat plasma; assay type: ADME, cell-free
[6] = Clearance in rat at 2 mg/kg, iv; assay type: ADME, organism-based; parameters: dose 2 mg/kg, route intravenous; conditions: in vivo
[7] = Half life in rat at 2 mg/kg, iv; assay type: ADME, organism-based; parameters: dose 2 mg/kg, route intravenous; conditions: in vivo

T1 sequence (P34972 whole entry): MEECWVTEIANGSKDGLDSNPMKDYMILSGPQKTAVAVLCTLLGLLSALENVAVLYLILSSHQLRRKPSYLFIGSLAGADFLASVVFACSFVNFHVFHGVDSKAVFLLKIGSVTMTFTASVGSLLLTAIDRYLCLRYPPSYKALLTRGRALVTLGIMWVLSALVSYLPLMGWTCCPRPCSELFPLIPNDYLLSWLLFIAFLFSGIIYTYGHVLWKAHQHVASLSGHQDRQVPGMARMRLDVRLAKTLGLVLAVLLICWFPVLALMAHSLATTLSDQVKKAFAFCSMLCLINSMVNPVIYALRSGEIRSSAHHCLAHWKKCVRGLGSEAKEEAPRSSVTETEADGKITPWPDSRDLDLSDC

What does the source list for `O=C(c1ccc2ncccc2c1)N1CC[C@@](O)(c2ccccc2)[C@@H]2CCCC[C@@H]21` (racemic)?
Emax (Cannabinoid receptor 2 [1]): 87%; Emax (Cannabinoid receptor 1 [2]): 95%; pIC50 (Cannabinoid receptor 2 [3]): 9.28; pIC50 (Cannabinoid receptor 1 [4]): 6.58; Ratio IC50 (Homo sapiens): 492

What does the source list for `O=C(c1cccc2[nH]cnc12)N1CC[C@@](O)(c2ccccc2)[C@@H]2CCCC[C@@H]21` (racemic)?
Emax (Cannabinoid receptor 2 [1]): 101%; Emax (Cannabinoid receptor 1 [2]): 53%; pIC50 (Cannabinoid receptor 2 [3]): 7.46; pIC50 (Cannabinoid receptor 1 [4]): < 4.77; Ratio IC50 (Homo sapiens): > 486

What does the source list for `O=C(c1cccc2[nH]ncc12)N1CC[C@@](O)(c2ccccc2)[C@@H]2CCCC[C@@H]21` (racemic)?
Emax (Cannabinoid receptor 2 [1]): 102%; Emax (Cannabinoid receptor 1 [2]): 15%; pIC50 (Cannabinoid receptor 2 [3]): 8.40; pIC50 (Cannabinoid receptor 1 [4]): < 4.77; fraction unbound [5]: 0.048; clearance [6]: 70 mL/min/kg; half-life [7]: 25.8 min; Ratio IC50 (Homo sapiens): > 4000

For `O=C(c1ccc2ccccc2n1)N1CC[C@](O)(c2ccccc2)[C@H]2CCCC[C@@H]21`, which Emax (Cannabinoid receptor 2 [1]) is on record?
The Emax was 98%.

What about the Emax (Cannabinoid receptor 1 [2]) of the same molecule?
The Emax was 84%.

And the pIC50 (Cannabinoid receptor 2 [3])?
The pIC50 was 7.39.

What about the pIC50 (Cannabinoid receptor 1 [4]) of the same molecule?
Its pIC50 is 5.69.

For `O=C(c1ccc(Cl)cc1)N1CC[C@](O)(c2ccccc2)[C@H]2CCCC[C@@H]21`, which Emax (Cannabinoid receptor 2 [1]) is on record?
The Emax was 90%.

What about the Emax (Cannabinoid receptor 1 [2]) of the same molecule?
Its Emax is 72%.

And the pIC50 (Cannabinoid receptor 2 [3])?
Its pIC50 is 7.62.

What about the pIC50 (Cannabinoid receptor 1 [4]) of the same molecule?
The pIC50 was 6.02.

With `O=C(c1cnco1)N1CC[C@@](O)(c2ccccc2)[C@@H]2CCCC[C@@H]21` (racemic) as the molecule, how does the Emax (Cannabinoid receptor 2 [1]) read?
The Emax was 98%.

What about the Emax (Cannabinoid receptor 1 [2]) of the same molecule?
Its Emax is 50%.

And the pIC50 (Cannabinoid receptor 2 [3])?
Its pIC50 is 6.81.

And the pIC50 (Cannabinoid receptor 1 [4])?
The pIC50 was 5.46.

Which Emax (Cannabinoid receptor 2 [1]) does the source give for `O=C(c1ccc2ccccc2n1)N1CC[C@](O)(c2ccccc2)[C@H]2CCCC[C@H]21` here?
The Emax was 98%.

And the Emax (Cannabinoid receptor 1 [2])?
Its Emax is 98%.

And the pIC50 (Cannabinoid receptor 2 [3])?
The pIC50 was 9.09.

What about the pIC50 (Cannabinoid receptor 1 [4]) of the same molecule?
The pIC50 was 6.73.

What does the source list for `O=C(c1ccc2cnccc2n1)N1CC[C@@](O)(c2ccccc2)[C@@H]2CCCC[C@@H]21` (racemic)?
Emax (Cannabinoid receptor 2 [1]): 99%; Emax (Cannabinoid receptor 1 [2]): 69%; pIC50 (Cannabinoid receptor 2 [3]): 8.26; pIC50 (Cannabinoid receptor 1 [4]): 5.46; Ratio IC50 (Homo sapiens): 626

What does the source list for `O=C(c1cccc2[nH]ccc12)N1CC[C@](O)(c2ccccc2)[C@H]2CCCC[C@@H]21`?
Emax (Cannabinoid receptor 2 [1]): 94%; Emax (Cannabinoid receptor 1 [2]): 31%; pIC50 (Cannabinoid receptor 2 [3]): 7.66; pIC50 (Cannabinoid receptor 1 [4]): < 4.77

Reference: ChEMBL document CHEMBL1765069, “Decahydroquinoline amides as highly selective CB2 agonists: role of selectivity on in vivo efficacy in a rodent model of analgesia” (Bioorg Med Chem Lett, 2011)
